According to ChEMBL document CHEMBL2311435, “Development of 18F-labeled picolinamide probes for PET imaging of malignant melanoma” (J Med Chem, 2013):

Assays:
[1] = system: Intestine; experiment: Biodistribution in intestine of C57BL/6 mouse xenografted with mouse B16F10 cells at 3.7 MBq, iv after 1 hr by gamma-scintillation counting analysis; type: ADME, organism-based, B16-F10; conditions: in vivo
In short: (§1)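 1.0 × 10^6 B16F10 cells in PBS injected subcutaneously into the right shoulder of C57BL/6 mice, grown to 0.5 cm (~10 day). Tail-vein injection of about 3.7 MBq (100 μCi) 18F probe in PBS (0.1 M, pH 7.4). Killed at 1.0 or 2.0 h p.i. (n = 4 per group). Tissues excised, weighed and gamma-counted; uptake expressed as %ID/g, mean ± SD.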

[2] = system: Brain; experiment: Biodistribution in brain of C57BL/6 mouse xenografted with mouse B16F10 cells at 3.7 MBq, iv after 1 hr by gamma-scintillation counting analysis; type: ADME, organism-based, B16-F10; conditions: in vivo; in short: as §1
[3] = system: Stomach; experiment: Biodistribution in stomach of C57BL/6 mouse xenografted with mouse B16F10 cells at 3.7 MBq, iv after 1 hr by gamma-scintillation counting analysis; type: ADME, organism-based, B16-F10; conditions: in vivo; in short: as §1
[4] = system: Spleen; experiment: Biodistribution in spleen of C57BL/6 mouse xenografted with mouse B16F10 cells at 3.7 MBq, iv after 1 hr by gamma-scintillation counting analysis; type: ADME, organism-based, B16-F10; conditions: in vivo; in short: as §1
[5] = system: Pancreas; experiment: Biodistribution in pancreas of C57BL/6 mouse xenografted with mouse B16F10 cells at 3.7 MBq, iv after 1 hr by gamma-scintillation counting analysis; type: ADME, organism-based, B16-F10; conditions: in vivo; in short: as §1
[6] = system: Liver; experiment: Biodistribution in liver of C57BL/6 mouse xenografted with mouse B16F10 cells at 3.7 MBq, iv after 1 hr by gamma-scintillation counting analysis; type: ADME, organism-based, B16-F10; conditions: in vivo; in short: as §1
[7] = system: Mus musculus; experiment: Biodistribution in lungs of C57BL/6 mouse xenografted with mouse B16F10 cells at 3.7 MBq, iv after 1 hr by gamma-scintillation counting analysis; type: ADME, organism-based, Lung, B16-F10; conditions: in vivo; in short: as §1
[8] = system: Heart; experiment: Biodistribution in heart of C57BL/6 mouse xenografted with mouse B16F10 cells at 3.7 MBq, iv after 1 hr by gamma-scintillation counting analysis; type: ADME, organism-based, B16-F10; conditions: in vivo; in short: as §1
[9] = system: Mus musculus; experiment: Biodistribution in tumor of C57BL/6 mouse xenografted with mouse B16F10 cells at 3.7 MBq, iv after 1 hr by gamma-scintillation counting analysis; type: ADME, organism-based, Neoplasm, B16-F10; conditions: in vivo; in short: as §1
[10] = system: Blood; experiment: Biodistribution in blood of C57BL/6 mouse xenografted with mouse B16F10 cells at 3.7 MBq, iv after 1 hr by gamma-scintillation counting analysis; type: ADME, organism-based, B16-F10; conditions: in vivo; in short: as §1
[11] = Drug uptake in tumor of C57BL/6 mouse xenografted with mouse B16F10 cells at 3.7 MBq, iv after 2 hrs by PET imaging analysis; type: ADME, organism-based, Neoplasm, B16-F10; conditions: in vivo
In short: (§2)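 Static small-animal PET at 0.5, 1 and 2 h after tail-vein injection of ~3.7 MBq (100 μCi) into B16F10-bearing C57BL/6 mice (n = 4 per probe). Isoflurane anesthesia, 5% induction and 2% maintenance in O2. Decay-corrected images. ROI-derived %ID/g assumes 1 g/ml density, without attenuation correction. Mean ± SD.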

[12] = Drug uptake in tumor of C57BL/6 mouse xenografted with mouse B16F10 cells at 3.7 MBq, iv after 1 hr by PET imaging analysis; type: ADME, organism-based, Neoplasm, B16-F10; conditions: in vivo; in short: as §2
[13] = Drug uptake in tumor of C57BL/6 mouse xenografted with mouse B16F10 cells at 3.7 MBq, iv after 0.5 hrs by PET imaging analysis; type: ADME, organism-based, Neoplasm, B16-F10; conditions: in vivo; in short: as §2
[14] = system: Nucleic Acid; experiment: Ratio of drug uptake in tumor to muscle of C57BL/6 mouse xenografted with mouse B16F10 cells at 3.7 MBq, iv after 2 hrs by gamma-scintillation counting analysis; type: ADME, organism-based, B16-F10; conditions: in vivo
In short: (§3)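 Same subcutaneous B16F10 model and tail-vein dose of about 3.7 MBq (100 μCi), n = 4 per group. Dissection at 1 or 2 h p.i. Gamma-counter %ID/g of tumor divided by that of blood, lung, liver or muscle, given as mean ± SD.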

[15] = system: Nucleic Acid; experiment: Ratio of drug uptake in tumor to liver of C57BL/6 mouse xenografted with mouse B16F10 cells at 3.7 MBq, iv after 2 hrs by gamma-scintillation counting analysis; type: ADME, organism-based, B16-F10; conditions: in vivo; in short: as §3
[16] = system: Nucleic Acid; experiment: Ratio of drug uptake in tumor to lungs of C57BL/6 mouse xenografted with mouse B16F10 cells at 3.7 MBq, iv after 2 hrs by gamma-scintillation counting analysis; type: ADME, organism-based, B16-F10; conditions: in vivo; in short: as §3
[17] = system: Nucleic Acid; experiment: Ratio of drug uptake in tumor to blood of C57BL/6 mouse xenografted with mouse B16F10 cells at 3.7 MBq, iv after 2 hrs by gamma-scintillation counting analysis; type: ADME, organism-based, B16-F10; conditions: tumour; in short: as §3
[18] = system: Nucleic Acid; experiment: Ratio of drug uptake in tumor to muscle of C57BL/6 mouse xenografted with mouse B16F10 cells at 3.7 MBq, iv after 1 hr by gamma-scintillation counting analysis; type: ADME, organism-based, B16-F10; conditions: in vivo; in short: as §3
[19] = system: Nucleic Acid; experiment: Ratio of drug uptake in tumor to liver of C57BL/6 mouse xenografted with mouse B16F10 cells at 3.7 MBq, iv after 1 hr by gamma-scintillation counting analysis; type: ADME, organism-based, B16-F10; conditions: in vivo; in short: as §3
[20] = system: Nucleic Acid; experiment: Ratio of drug uptake in tumor to lungs of C57BL/6 mouse xenografted with mouse B16F10 cells at 3.7 MBq, iv after 1 hr by gamma-scintillation counting analysis; type: ADME, organism-based, B16-F10; conditions: in vivo; in short: as §3
[21] = system: Nucleic Acid; experiment: Ratio of drug uptake in tumor to blood of C57BL/6 mouse xenografted with mouse B16F10 cells at 3.7 MBq, iv after 1 hr by gamma-scintillation counting analysis; type: ADME, organism-based, B16-F10; conditions: tumour; in short: as §3
[22] = system: Mus musculus; experiment: Biodistribution in eye of C57BL/6 mouse xenografted with mouse B16F10 cells at 3.7 MBq, iv after 2 hrs by gamma-scintillation counting analysis; type: ADME, organism-based, B16-F10; conditions: in vivo; in short: as §1
[23] = system: Bone; experiment: Biodistribution in bone of C57BL/6 mouse xenografted with mouse B16F10 cells at 3.7 MBq, iv after 2 hrs by gamma-scintillation counting analysis; type: ADME, organism-based, Bone element, B16-F10; conditions: in vivo; in short: as §1
[24] = system: Muscle tissue; experiment: Biodistribution in muscle of C57BL/6 mouse xenografted with mouse B16F10 cells at 3.7 MBq, iv after 2 hrs by gamma-scintillation counting analysis; type: ADME, organism-based, B16-F10; conditions: in vivo; in short: as §1
[25] = system: Zone of skin; experiment: Biodistribution in skin of C57BL/6 mouse xenografted with mouse B16F10 cells at 3.7 MBq, iv after 2 hrs by gamma-scintillation counting analysis; type: ADME, organism-based, B16-F10; conditions: in vivo; in short: as §1
[26] = system: Kidney; experiment: Biodistribution in kidney of C57BL/6 mouse xenografted with mouse B16F10 cells at 3.7 MBq, iv after 2 hrs by gamma-scintillation counting analysis; type: ADME, organism-based, B16-F10; conditions: in vivo; in short: as §1
[27] = system: Intestine; experiment: Biodistribution in intestine of C57BL/6 mouse xenografted with mouse B16F10 cells at 3.7 MBq, iv after 2 hrs by gamma-scintillation counting analysis; type: ADME, organism-based, B16-F10; conditions: in vivo; in short: as §1
[28] = system: Brain; experiment: Biodistribution in brain of C57BL/6 mouse xenografted with mouse B16F10 cells at 3.7 MBq, iv after 2 hrs by gamma-scintillation counting analysis; type: ADME, organism-based, B16-F10; conditions: in vivo; in short: as §1
[29] = system: Stomach; experiment: Biodistribution in stomach of C57BL/6 mouse xenografted with mouse B16F10 cells at 3.7 MBq, iv after 2 hrs by gamma-scintillation counting analysis; type: ADME, organism-based, B16-F10; conditions: in vivo; in short: as §1
[30] = system: Pancreas; experiment: Biodistribution in pancreas of C57BL/6 mouse xenografted with mouse B16F10 cells at 3.7 MBq, iv after 2 hrs by gamma-scintillation counting analysis; type: ADME, organism-based, B16-F10; conditions: in vivo; in short: as §1
[31] = system: Spleen; experiment: Biodistribution in spleen of C57BL/6 mouse xenografted with mouse B16F10 cells at 3.7 MBq, iv after 2 hrs by gamma-scintillation counting analysis; type: ADME, organism-based, B16-F10; conditions: in vivo; in short: as §1
[32] = system: Liver; experiment: Biodistribution in liver of C57BL/6 mouse xenografted with mouse B16F10 cells at 3.7 MBq, iv after 2 hrs by gamma-scintillation counting analysis; type: ADME, organism-based, B16-F10; conditions: in vivo; in short: as §1
[33] = system: Mus musculus; experiment: Biodistribution in lungs of C57BL/6 mouse xenografted with mouse B16F10 cells at 3.7 MBq, iv after 2 hrs by gamma-scintillation counting analysis; type: ADME, organism-based, Lung, B16-F10; conditions: in vivo; in short: as §1
[34] = system: Heart; experiment: Biodistribution in heart of C57BL/6 mouse xenografted with mouse B16F10 cells at 3.7 MBq, iv after 2 hrs by gamma-scintillation counting analysis; type: ADME, organism-based, B16-F10; conditions: in vivo; in short: as §1
[35] = system: Blood; experiment: Biodistribution in blood of C57BL/6 mouse xenografted with mouse B16F10 cells at 3.7 MBq, iv after 2 hrs by gamma-scintillation counting analysis; type: ADME, organism-based, B16-F10; conditions: in vivo; in short: as §1
[36] = system: Mus musculus; experiment: Biodistribution in tumor of C57BL/6 mouse xenografted with mouse B16F10 cells at 3.7 MBq, iv after 2 hrs by gamma-scintillation counting analysis; type: ADME, organism-based, Neoplasm, B16-F10; conditions: in vivo; in short: as §1
[37] = system: Bone; experiment: Biodistribution in bone of C57BL/6 mouse xenografted with mouse B16F10 cells at 3.7 MBq, iv after 1 hr by gamma-scintillation counting analysis; type: ADME, organism-based, Bone element, B16-F10; conditions: in vivo; in short: as §1
[38] = system: Mus musculus; experiment: Biodistribution in eye of C57BL/6 mouse xenografted with mouse B16F10 cells at 3.7 MBq, iv after 1 hr by gamma-scintillation counting analysis; type: ADME, organism-based, B16-F10; conditions: in vivo; in short: as §1
[39] = system: Muscle tissue; experiment: Biodistribution in muscle of C57BL/6 mouse xenografted with mouse B16F10 cells at 3.7 MBq, iv after 1 hr by gamma-scintillation counting analysis; type: ADME, organism-based, B16-F10; conditions: in vivo; in short: as §1
[40] = system: Zone of skin; experiment: Biodistribution in skin of C57BL/6 mouse xenografted with mouse B16F10 cells at 3.7 MBq, iv after 1 hr by gamma-scintillation counting analysis; type: ADME, organism-based, B16-F10; conditions: in vivo; in short: as §1
[41] = system: Kidney; experiment: Biodistribution in kidney of C57BL/6 mouse xenografted with mouse B16F10 cells at 3.7 MBq, iv after 1 hr by gamma-scintillation counting analysis; type: ADME, organism-based, B16-F10; conditions: in vivo; in short: as §1

Question: What does the source list for `CCN(CC)CCNC(=O)c1ccc([18F])nc1`?
Answer: Drug uptake [1]: 3.46 % ID/g; Drug uptake [2]: 1.56 % ID/g; Drug uptake [3]: 5.03 % ID/g; Drug uptake [4]: 2.88 % ID/g; Drug uptake [5]: 3.58 % ID/g; Drug uptake [6]: 4.47 % ID/g; Drug uptake [7]: 1.52 % ID/g; Drug uptake [8]: 1.54 % ID/g; Drug uptake [9]: 9.54 % ID/g; Drug uptake [10]: 0.46 % ID/g; Drug uptake [11]: 8.47 % ID/g; Drug uptake [12]: 7.94 % ID/g; Drug uptake [13]: 7.54 % ID/g; Ratio [14]: 15.22; Ratio [15]: 7.26; Ratio [16]: 10.49; Ratio [17]: 39.2; Ratio [18]: 11.24; Ratio [19]: 2.24; Ratio [20]: 6.23; Ratio [21]: 20.44; Drug uptake [22]: 32.23 % ID/g; Drug uptake [23]: 2.12 % ID/g; Drug uptake [24]: 0.52 % ID/g; Drug uptake [25]: 0.71 % ID/g; Drug uptake [26]: 1.2 % ID/g; Drug uptake [27]: 0.89 % ID/g; Drug uptake [28]: 0.41 % ID/g; Drug uptake [29]: 2.27 % ID/g; Drug uptake [30]: 0.71 % ID/g; Drug uptake [31]: 0.56 % ID/g; Drug uptake [32]: 1.07 % ID/g; Drug uptake [33]: 0.92 % ID/g; Drug uptake [34]: 0.4 % ID/g; Drug uptake [35]: 0.2 % ID/g; Drug uptake [36]: 9.29 % ID/g; Drug uptake [37]: 3.48 % ID/g; Drug uptake [38]: 34 % ID/g; Drug uptake [39]: 1.11 % ID/g; Drug uptake [40]: 2.37 % ID/g; Drug uptake [41]: 5.63 % ID/g
